According to ChEMBL document CHEMBL4732112, “Synthesis and in vitro evaluation of novel spiroketopyrazoles as acetyl-CoA carboxylase inhibitors and potential antitumor agents” (Eur J Med Chem, 2021):
Activity calls are given as the source filed them. No cut-off for these calls is given here.

Legend:
Acetyl-CoA carboxylase 1 [1] = target: T1, Acetyl-CoA carboxylase 1 (Homo sapiens, UniProt Q13085); test: Inhibition of recombinant human C-terminal His-tagged ACC1 (1 to 2383 residues) expressed in baculovirus infected Sf9 insect cells at 5 uM preincubated for 15 mins followed by substrate addition and measured after 60 mins by ADP-glo luminescence assay relative to control
Acetyl-CoA carboxylase 1 [2] = target: T1, Acetyl-CoA carboxylase 1; test: Inhibition of recombinant human C-terminal His-tagged ACC1 (1 to 2383 residues) expressed in baculovirus infected Sf9 insect cells at 0.1 uM preincubated for 15 mins followed by substrate addition and measured after 60 mins by ADP-glo luminescence assay relative to control
Acetyl-CoA carboxylase 1 [3] = target: T1, Acetyl-CoA carboxylase 1; test: Inhibition of recombinant human C-terminal His-tagged ACC1 (1 to 2383 residues) expressed in baculovirus infected Sf9 insect cells preincubated for 15 mins followed by substrate addition and measured after 60 mins by ADP-glo luminescence assay
Procedure, shortened: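 Recombinant ACC1 in assay buffer preincubated with inhibitor in DMSO for 15 min at room temperature. Reaction started with substrate mixture and run 60 min at room temperature. Stopped with ADP-Glo reagent for 40 min, then detection reagent for 40 min to convert ADP to ATP, read by luminescence. Mean of two independent experiments.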

HepG2 [4] = test: Antiproliferative activity against human HepG2 cells assessed as cell growth inhibition at 10 uM after 72 hrs by MTT assay relative to control; format: functional; details: read-out: GI
Procedure, shortened: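 Cells were DMEM/10% FBS cultures at 37 °C, 5% CO2, seeded at 3×10^3 per well and exposed for 72 h after 24 h attachment. Read-out was MTT with formazan in DMSO and absorbance at 550 nm, expressed as inhibition rate versus control.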

MDA-MB-231 = test: Antiproliferative activity against human MDA-MB-231 cells assessed as cell growth inhibition after 72 hrs by MTT assay; format: functional, cell-based; details: MDA-MB-231, 72 h
Procedure, shortened: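 HepG2, A549 or MDA-MB-231 cells grown in DMEM with 10% FBS and penicillin/streptomycin at 37 °C, 5% CO2. Seeded at 3×10^3 per well, left 24 h, then exposed to a range of concentrations for 72 h. MTT added for 4 h, formazan dissolved in DMSO, absorbance read at 550 nm. Mean ± SD, n=3.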

Acetyl-CoA carboxylase 1 [5] = target: T1, Acetyl-CoA carboxylase 1; test: Inhibition of ACC1 in human HepG2 cells assessed as reduction in intracellular triglyceride level measured after 48 hrs by GPO-PAP method; format: cell-based; details: dose 1-10 µM
Procedure, shortened: (§1)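 HepG2 cells plated and exposed to the compound at several concentrations for 48 h. Cells washed with PBS, lysed in 1% Triton X-100 and spun 12000 rpm, 4 °C, 15 min. Malonyl-CoA measured by ELISA kit and triglyceride by GPO-POP kit, each normalised to BCA protein. Reported relative to control, mean ± SD, n=3.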

Acetyl-CoA carboxylase 1 [6] = target: T1, Acetyl-CoA carboxylase 1; test: Inhibition of ACC1 in human HepG2 cells assessed as reduction in intracellular triglyceride level at 10 uM measured after 48 hrs by GPO-PAP method relative to control; format: cell-based; procedure, shortened: as §1
HepG2 [7] = test: Antiproliferative activity against human HepG2 cells assessed as cell viability at 0.5 uM measured after 5 days in presence of 25 uM palmitate by MTT assay relative to control; format: functional; details: HepG2, 120 h, time 5 day, read-out: Activity
Procedure, shortened: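 HepG2 treated with 0.5 μM plus 0, 10 or 25 μM palmitate for 1, 3 and 5 days. Palmitate was complexed with 5% fatty-acid-free BSA from a 5 mM solution, then diluted in serum-free DMEM to final concentration. Viability (% control) by MTT. Mean ± SD, n=3.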

HepG2 [8] = test: Cell cycle arrest in human HepG2 cells assessed as accumulation at G0/G1 phase measured after 48 hrs by propidium iodide staining based flow cytometry; format: functional; details: dose 1-10 µM
HepG2 [9] = test: Cell cycle arrest in human HepG2 cells assessed as accumulation at G0/G1 phase at 1 uM measured after 48 hrs by propidium iodide staining based flow cytometry (reference value: 56.24%); format: functional
HepG2 [10] = test: Cell cycle arrest in human HepG2 cells assessed as accumulation at S phase at 1 uM measured after 48 hrs by propidium iodide staining based flow cytometry (reference value: 30.18%); format: functional
HepG2 [11] = test: Cell cycle arrest in human HepG2 cells assessed as accumulation at G2/M phase at 1 uM measured after 48 hrs by propidium iodide staining based flow cytometry (reference value: 13.58%); format: functional
HepG2 [12] = test: Cell cycle arrest in human HepG2 cells assessed as accumulation at G2/M phase at 5 uM measured after 48 hrs by propidium iodide staining based flow cytometry (reference value: 13.58%); format: functional
HepG2 [13] = test: Cell cycle arrest in human HepG2 cells assessed as reduction in cyclin D1 expression at 10 uM measured after 48 hrs by Western blot analysis relative to control; format: functional; set-up: scale not given: the % may be the effect or the level left
Procedure, shortened: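 HepG2 cells treated for 48 h and lysed. Lysates cleared at 12000 rpm for 15 min and protein measured by BCA. Run on SDS-PAGE, transferred to PVDF, blocked in 5% BSA, primary antibody at 4 °C overnight, then DyLight 800 secondary. Infrared imaging and densitometry against β-actin. Mean ± SD, n=3.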

HepG2 [14] = test: Induction of apoptosis in human HepG2 cells assessed as nuclear fragmentation at 1 to 10 uM measured after 48 hrs by Hoechst 33258 staining based fluorescence microscopic analysis; format: functional, cell-based; details: dose 1-10 µM
Procedure, shortened: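 HepG2 cells exposed to varying concentrations for 48 h in 6-well plates. Stained with Hoechst 33258 in the dark for 20 min, then nuclear morphology inspected by fluorescence microscopy.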

HepG2 [15] = test: Induction of apoptosis in human HepG2 cells assessed as increase in early apoptotic cells measured after 48 hrs by Annexin V-FITC/propidium iodide staining based flow cytometry; format: functional, cell-based; details: dose 1-10 µM
Procedure, shortened: (§2)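 HepG2 cells incubated with the stated concentrations for 48 h, harvested, and stained with Annexin V-FITC and propidium iodide protected from light. Viable, early apoptotic, late apoptotic and necrotic fractions quantified by flow cytometry. Mean ± SD, n=3.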

HepG2 [16] = test: Induction of apoptosis in human HepG2 cells assessed as early apoptotic cells at 1 uM measured after 48 hrs by Annexin V-FITC/propidium iodide staining based flow cytometry (reference value: 4.03%); format: functional; procedure, shortened: as §2
HepG2 [17] = test: Induction of apoptosis in human HepG2 cells assessed as early apoptotic cells at 5 uM measured after 48 hrs by Annexin V-FITC/propidium iodide staining based flow cytometry (reference value: 4.03%); format: functional; procedure, shortened: as §2
HepG2 [18] = test: Induction of apoptosis in human HepG2 cells assessed as late apoptotic cells at 5 uM measured after 48 hrs by Annexin V-FITC/propidium iodide staining based flow cytometry (reference value: 0.19%); format: functional; procedure, shortened: as §2
HepG2 [19] = test: Induction of apoptosis in human HepG2 cells assessed as increase in Bax expression measured after 48 hrs by Western blot analysis; format: functional, cell-based; details: dose 1-10 µM
Procedure, shortened: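 Western blots for Bcl-2, Bax, cleaved caspase-3 and cleaved PARP in HepG2 cells after 48 h treatment (1, 5, 10 μM for PARP). Lysates cleared, protein quantified by BCA, run on SDS-PAGE to PVDF, blocked in 5% BSA, primary overnight at 4 °C, DyLight 800 secondary. Infrared scanning and densitometry normalized to β-actin. Mean ± SD, n=3.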

HepG2 [20] = test: Antiproliferative activity against human HepG2 cells assessed as combination index at 1.4 uM measured after 72 hrs in presence of 2.8 uM doxorubicin by MTT assay; format: functional
HepG2 [21] = test: Antiproliferative activity against human HepG2 cells assessed as combination index at 0.0875 uM measured after 72 hrs in presence of 0.175 uM doxorubicin by MTT assay; format: functional

inhibition (Acetyl-CoA carboxylase 1 [1]): 100% | inhibition (Acetyl-CoA carboxylase 1 [2]): 86.2% | IC50 (Acetyl-CoA carboxylase 1 [3]): 11.3 nM | IC50 (MDA-MB-231): 1650 nM | inhibition (Acetyl-CoA carboxylase 1 [5]): Dose-dependent effect | inhibition (Acetyl-CoA carboxylase 1 [6]): 36.7%
Structure (SMILES): CC(C)(C)n1cc2c(n1)C(=O)CC1(CCN(C(=O)c3cc(-c4ccncc4)nc4ccccc34)CC1)O2
inhibition of growth at 10 µM (HepG2 [4]): 80.1% | viability at 0.5 µM (HepG2 [7]): 87.1% | Activity (HepG2 [8]): Dose-dependent effect | Activity (HepG2 [9]): 67.68% | Activity (HepG2 [10]): 21.46% | Activity (HepG2 [11]): 10.86% | Activity (HepG2 [12]): 6.46% | Activity (HepG2 [13]): 43.92% | Activity (HepG2 [14]): Active | Activity (HepG2 [15]): Dose-dependent effect | Activity (HepG2 [16]): 11.6% | Activity (HepG2 [17]): 18.9% | Activity (HepG2 [18]): 32.6% | Activity (HepG2 [19]): Dose-dependent effect | CI (HepG2 [20]): 0.366 | CI (HepG2 [21]): 0.713
